Data on 37 sequences can be found in the array DNA melting data of Ke et al. (doi:10.1101/2024.01.08.574731).

Series [1] is described as follows: folding enthalpy; higher = less favourable; fluorescence melt of hairpins on a sequencing array, two-state fit. The settings on record: sodium 0.088 M. In outline:
(§1)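 Cy3 signals were normalised both to pre-quench Cy3 and to control constructs. They came from library hairpins carrying annealed Cy3 and quencher oligos on a sequenced MiSeq flow cell, imaged in 50 mM Na-HEPES pH 8.0, 25 mM NaCl, in 2.5 °C steps up to 60 °C. Bootstrapped two-state fits gave melting temperature and folding enthalpy, and four replicates were combined by inverse variance. Fitted temperatures were then raised by 9.35 °C to match UV melts.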

The nature of series [2]: melting temperature; fluorescence melt of hairpins on a sequencing array, two-state fit, raised by 9.35 °C to match UV melts. The settings on record: sodium 0.088 M. An outline of the steps: as §1

As for GTGCCCGAAAGGGGGCAC ((((((....)))..))), in series [1], the folding enthalpy was -22.2 kcal/mol. Further, the Tm in series [2] amounted to 69.1 °C.

In the case of GATCCGGGAACGGATC ((((((....)))))), the folding enthalpy in series [1] was -33.4 kcal/mol. In addition, the Tm in series [2] was found to be 66.1 °C.

With GGGCTCGAAAGAGTACCC ((((((....)))..))), in series [1], the folding enthalpy is -17.5 kcal/mol. Besides, the Tm in series [2] came to 45 °C.

For the sequence GCGTGGCGAAAGCAAGGC ((.(.((....)).).)), the folding enthalpy in series [1] is -18.8 kcal/mol. The Tm in series [2] was determined as 46.6 °C.

Regarding GCCTTTGGAAACGAAGGC (((((.(....).))))), the folding enthalpy in series [1] was -35.4 kcal/mol. Besides, in series [2], the Tm was 51.6 °C.

As to GGTTAGGAAACTAACC ((((((....)))))), the folding enthalpy in series [1] is -35.6 kcal/mol. Besides, the Tm in series [2] turned out to be 52.3 °C.

Consider GCCTGCGAAAGCAATGGC ((((((....)))..))), for which the folding enthalpy in series [1] was -23.8 kcal/mol. The Tm in series [2] worked out at 56 °C.

Consider GTTAGTGGAAACGTTAAC ((((..(....)..)))), for which the folding enthalpy in series [1] is -10.1 kcal/mol. For the same sequence, the Tm in series [2] is 27.6 °C.

Take GGGTCGGCGAAAGCCCCC (((..(((....)))))): in series [1], the folding enthalpy is -13.9 kcal/mol. In addition, the Tm in series [2] was determined as 46.1 °C.

As for GTTTGACGAAAGTCTAAC (((.(((....))).))), the folding enthalpy in series [1] was -25 kcal/mol. In addition, the Tm in series [2] is 47.7 °C.

Turning to GCGGTGCGAAAGCCCAGC ((.(.((....)).).)), the folding enthalpy in series [1] is -21.6 kcal/mol. For the same sequence, in series [2], the Tm stood at 54.2 °C.

For the sequence GAGGTGACGAAAGTCCTC (((..(((....)))))), the folding enthalpy in series [1] was -17.6 kcal/mol. Further, the Tm in series [2] came out at 34.9 °C.

For the sequence GATCCTAGACAGGATC ((((((....)))))), in series [1], the folding enthalpy was -36.5 kcal/mol. Also, in series [2], the Tm came to 50.4 °C.

For the sequence GAGGTACGAAAGTATCTC (((.(((....))).))), in series [1], the folding enthalpy was -32.3 kcal/mol. In addition, the Tm in series [2] was 50.5 °C.

As for GATCCACGTGTGGATC ((((((....)))))), in series [1], the folding enthalpy was -44.5 kcal/mol. In series [2], the Tm worked out at 65.9 °C.

As to GGGTTGGGAAACCGACCC ((((.((....)).)))), the folding enthalpy in series [1] was -45.4 kcal/mol. The Tm in series [2] amounted to 58.4 °C.

Regarding GGGATCGAAAGATAACCC ((((((....)))..))), the folding enthalpy in series [1] is -19.4 kcal/mol. Besides, the Tm in series [2] stood at 34.9 °C.

In the case of GGGCAGGCGAAAGCCCCC (((..(((....)))))), the folding enthalpy in series [1] is -14.5 kcal/mol. The Tm in series [2] is 46 °C.

For the sequence GGTTCGGGAAACCAAACC ((((.((....)).)))), the folding enthalpy in series [1] is -30.3 kcal/mol. Moreover, the Tm in series [2] is 40.4 °C.

Take GTGCTCGAAAGAGGACAC ((((((....)))..))): the folding enthalpy in series [1] is -15.6 kcal/mol. In addition, the Tm in series [2] was 49.8 °C.

For GCCGGGCGAAAGCCCCGC ((.((((....)))).)), the folding enthalpy in series [1] was -16.2 kcal/mol. For the same sequence, the Tm in series [2] turned out to be 54.4 °C.

On to GCGATCGGAAACAATCGC (((((.(....).))))), for which, in series [1], the folding enthalpy was -37.6 kcal/mol. Also, the Tm in series [2] stood at 48.1 °C.

GGTGCGGGAAACTGCGCC ((.((.(....).)).)): the folding enthalpy in series [1] is -49.1 kcal/mol. Also, the Tm in series [2] turned out to be 52.7 °C.

Regarding GCCATCGGAAACGACGGC (((.(((....))).))), the folding enthalpy in series [1] is -35.5 kcal/mol. The Tm in series [2] came to 52.1 °C.

On to GATCGAGGCGTCGATC ((((((....)))))), for which the folding enthalpy in series [1] is -40.6 kcal/mol. Moreover, in series [2], the Tm was found to be 55.1 °C.

With GCTCGTGGAAACACGGGC ((.((((....)))).)), in series [1], the folding enthalpy is -37.1 kcal/mol. The Tm in series [2] came out at 62.2 °C.

On to GATCGATAGTTCGATC ((((((....)))))), for which the folding enthalpy in series [1] is -39.3 kcal/mol. For the same sequence, the Tm in series [2] was 50.8 °C.

With GGTGACGGAAACGTCGCC ((.((((....)))).)), the folding enthalpy in series [1] was -34 kcal/mol. Further, the Tm in series [2] was 64.6 °C.

For the sequence GATTACGAAAGTATATC ((((((....))).))), the folding enthalpy in series [1] is -17.1 kcal/mol. The Tm in series [2] was found to be 32.9 °C.

As for GATCCGCGAAAGCGTATC (((.(((....))).))), in series [1], the folding enthalpy is -18.4 kcal/mol. Also, in series [2], the Tm was found to be 43.4 °C.

In the case of GGCAGCGGAAACACTGCC (((((.(....).))))), in series [1], the folding enthalpy was -41 kcal/mol. Moreover, in series [2], the Tm amounted to 55.1 °C.

GCCAGCGAAAGCTTCGGC ((((((....)))..))): the folding enthalpy in series [1] was -23.7 kcal/mol. The Tm in series [2] came out at 47.8 °C.

In the case of GCGCTCGAAAGAGGCGC ((((((....))).))), in series [1], the folding enthalpy is -29.2 kcal/mol. For the same sequence, the Tm in series [2] turned out to be 67.4 °C.

Turning to GATCGGTTAGCCGATC ((((((....)))))), the folding enthalpy in series [1] is -46.4 kcal/mol. In addition, the Tm in series [2] is 58.6 °C.

For the sequence CGTGCGGAAACGCAACG ((((((....))).))), the folding enthalpy in series [1] is -27.5 kcal/mol. Also, the Tm in series [2] was determined as 53.9 °C.

GCCACGCGAAAGCAGGGC (((..((....))..))): in series [1], the folding enthalpy was -23.5 kcal/mol. Moreover, the Tm in series [2] was determined as 61.6 °C.

As to GTGGACGGAAACACCCAC ((((..(....)..)))), in series [1], the folding enthalpy is -12.2 kcal/mol. Moreover, the Tm in series [2] was 30.4 °C.
